Screens: PubChem, several laboratories
Rows were chosen to be rich in hits. Some 1.8% of all compounds tested hit in one or more screens of this group.
Gli-Sufu antag: Gli-Sufu pathway antagonists, primary screen, luciferase luminescence, Sufu-KO-LIGHT cells, uHTS; Sufu-KO-LIGHT fibroblasts, Gli luciferase reporter luminescence; inhibition, % at 5 µM; 0.74% of 340,000 active; AID 588413, 2011;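 active means inhibition above about 55%, limit read from the data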
GalR3 antag: GalR3 antagonists in HEK293 cells, primary screen, cell-based, fluorescence readout; Galanin receptor type 3 (Homo sapiens), O60755; HEK293 GalR3-CNG cAMP membrane potential fluorescence; galR3 body fused to GalR1 C-terminus; inhibition, % at 3 µM; 0.44% of 360,000 active;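 active means inhibition above the screen-wide average plus 3 SD, cut at about 13% in these data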;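 further: forskolin and galanin both at EC90 stimulate the cells; cAMP rise reported by CNG channel membrane potential dye signal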
Target sequence (O60755 1-299 limits assumed): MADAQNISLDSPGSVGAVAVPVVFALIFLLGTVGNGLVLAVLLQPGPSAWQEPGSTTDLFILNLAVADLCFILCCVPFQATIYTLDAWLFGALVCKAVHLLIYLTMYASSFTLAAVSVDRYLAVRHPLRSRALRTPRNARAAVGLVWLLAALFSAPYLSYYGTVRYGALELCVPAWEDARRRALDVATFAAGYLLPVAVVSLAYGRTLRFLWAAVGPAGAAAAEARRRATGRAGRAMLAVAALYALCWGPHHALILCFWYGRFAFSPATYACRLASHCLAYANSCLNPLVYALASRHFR
697 NFkB inh: inhibitors of PMA/ionomycin-induced NF-kB reporter, 697 cells, primary screen, B-cell NF-kB inhibitor project, cell-based, luminescence, uHTS; 697 B-cell NF-kB luciferase reporter, 16 h; inhibition, % at 4 µM; 0.33% of 330,000 active; in the data active means inhibition above about 35%
NR2E3 ag-1: NR2E3 agonists in two-hybrid cells, primary screen, cell-based, luminescence, CHO-S, Gal4-NCOR/VP16-NR2E3. 0.35% of 360,000 active. AID 602229, 2012. luciferase. inhibition of corepressor binding, % at 3.98 µM;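 active means inhibition above the mean of all tested compounds plus 3 SD, cut at about 70% in these data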;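 further: higher means lower luciferase signal from less NR2E3 corepressor binding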
NR2E3 ag-2: inhibitors of NR2E3-RetCOR corepressor binding, primary screen, NR2E3 agonist project, biochemical, TR-FRET, GST-NR2E3, biotin-RetCOR; Photoreceptor-specific nuclear receptor (Homo sapiens), Q9Y5X4; 1536-well; inhibition of corepressor binding, % at 4.78 µM; 0.12% of 320,000 active; AID 2300, 2010;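 active means percent inhibition above the cutoff of mean plus 3 SD of all tested compounds, set per screening campaign, cut at about 20% in these data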
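Format: 1536-well format; test system: GST-NR2E3 and biotin-RetCOR proteins; read-out basis: percent inhibition of TR-FRET ratio; timing: 5 h incubation at 4 °C; detection: time-resolved FRET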
Jurkat NFkB inh: inhibitors of induced NF-kB luciferase reporter, primary screen, TCR NF-kB activation inhibitor project, cell-based, luminescence, uHTS; Jurkat, PMA/ionomycin-induced NF-kB luciferase reporter; inhibition, % at 4 µM; 0.53% of 330,000 active; in the data active means inhibition above about 50%
Jurkat NFkB conf: PMA/ionomycin-induced NF-kB reporter inhibitors, Jurkat retest, confirmation, T-cell NF-kB inhibitor project, cell-based, luminescence, single concentration | shares compounds with Jurkat NFkB inh | Jurkat NF-kB luciferase, 16 h | inhibition, % at 4 µM | 27% of 2,700 active | AID 435020, 2010;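 active means inhibition reaching about 45% at 4 µM in either replicate, limit read from the data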
Hits are given with their value; - = inactive; . = no result shown.

SMILES	Gli-Sufu antag	GalR3 antag	697 NFkB inh	NR2E3 ag-1	NR2E3 ag-2	Jurkat NFkB inh	Jurkat NFkB conf
O=c1c2[nH]c3ccccc3c2ncn1CCC1=CCCCC1	-	-	-	-	-	-	.
O=c1cc(-c2ccccc2)[nH]c2ccccc12	-	-	-	-	-	55	-
Cc1cc(C)n(C(=O)c2cccc([N+](=O)[O-])c2C)n1	-	-	-	-	-	-	.
COc1ccc(-c2cn3cc(C)ccc3n2)cc1Br	-	-	-	-	-	-	-
Cc1cc(N2CCN(C(=O)OC(C)(C)C)C[C@@H]2C)ccc1Br	.	-	.	.	.	.	.
Cc1cc(C)nc(/N=C(\N)Nc2cccc(OCc3ccccc3)c2)n1	-	-	-	-	-	70	-
NC(N)=N/N=C/c1ccccc1	-	-	-	-	-	-	.
COc1cc2c(cc1O)CC[C@@H]1[C@@H]2CC[C@]2(C)[C@@H](O)CC[C@@H]12	-	.	-	-	-	61	54
O=[N+]([O-])c1ccc2c(c1)CO[C@]21O[C@H](CCO)C[C@H](O)[C@H]1O	.	-	.	.	.	.	.
Cc1ccc(S(=O)(=O)N2CCCc3nc(C)c(C)cc32)cc1	.	-	.	.	.	.	.
Cc1ccc(C(=O)c2sc3nsc(C)c3c2N)cc1	-	-	-	-	-	-	-
CN1CCN(c2ccc(NC(=O)c3ccc(-c4ccccc4F)o3)cc2)CC1	-	-	-	-	-	-	-
C[C@@H]1CN([C@@H](C)CO)C(=O)CCCn2cc(nn2)CO[C@H]1CN(C)C(=O)c1ccc(N2CCN(C)CC2)cc1	.	-	.	.	.	.	.
Cc1ccc(C(=O)C[n+]2ccc3ccccc3c2)cc1	-	-	-	-	-	-	.
CCOC(=O)CC(=O)CSc1nc(-c2cccnc2)ccc1C#N	-	-	-	-	-	-	.
COc1ccc2c(C)nc(Nc3nc(-c4ccccc4)cc(=O)[nH]3)nc2c1	-	-	-	-	-	89	38
COc1cccc(CNC(=O)[C@H]2CCCN2C(=O)[C@H]2CCCN2C(=O)c2cccc(F)c2)c1	.	-	.	.	.	.	.
COc1ccc(OC)c(Nc2c3ccccc3nc3ccccc23)c1	-	-	-	-	-	-	.
Cc1cc(NC(=O)C2CCCN2C(=O)Nc2c(C)cccc2C)ccc1-n1cnnn1 (configuration not stated)	-	-	-	-	-	-	.
COC(=O)[C@]12C[C@H](CC(=O)N3CCOCC3)C(=O)N(CCC3=CCCCC3)C1=C[C@H](C(C)(C)C)O[C@@H]2C	.	-	.	.	.	.	.
CCCOC(=O)c1[nH]c2c(c1C)C(=O)CC(c1ccc(OC)c(OC)c1)C2 (configuration not stated)	-	-	-	-	-	-	.
COc1ccc(C2C(C(=O)Nc3cc(OC)c(OC)c(OC)c3)c3ccccc3C(=O)N2C)cc1 (configuration not stated)	-	-	-	-	-	75	-
N=c1c(C(=O)NC2CCCCC2)cc2c(=O)n3ccccc3nc2n1CCc1ccccc1	-	-	-	-	-	58	-
Nc1nc(-c2ccccc2)cc(N2CCCCC2)n1	-	-	-	-	-	55	-
C[C@@H]1CN([C@@H](C)CO)C(=O)CCCn2cc(nn2)CO[C@H]1CN(C)S(C)(=O)=O	.	-	.	.	.	.	.
SMILES	Gli-Sufu antag	GalR3 antag	697 NFkB inh	NR2E3 ag-1	NR2E3 ag-2	Jurkat NFkB inh	Jurkat NFkB conf
CCOC(=O)CSC1=C(C#N)C(c2ccc(C)o2)CC(=O)N1 (configuration not stated)	-	-	-	-	-	58	-
N=c1c(C(=O)NCCc2ccccc2)cc2c(=O)n3ccccc3nc2n1CCCN1CCOCC1	-	-	-	-	-	53	-
Oc1ccc2ccccc2c1/C=N/Nc1nnc(-c2ncc[nH]2)c2ccccc12	63	-	-	-	-	71	77
COC(=O)c1cc(-c2ccc3c(c2)OCO3)nc2ccccc12	-	-	-	-	-	-	.
CC(=O)O[C@H]1C(=O)[C@@]2(C)[C@H]([C@H](OC(=O)c3ccccc3)[C@]3(O)C[C@H](OC(=O)[C@H](O)[C@@H](NC(=O)c4ccccc4)c4ccccc4)C(C)=C1C3(C)C)[C@]1(OC(C)=O)CO[C@@H]1C[C@@H]2O	-	.	-	-	-	70	68
O=C1/C(=C/c2ccccn2)COc2ccccc21	-	-	-	-	-	-	.
COc1cc2c(c(OC)c1OC)[C@@]1(c3ccccc3)CCCCC[C@H]1[C@@H]2NC(=O)C(F)(F)F	.	-	.	.	.	.	.
COC(=O)c1cc2c(c3c4ccccc4n(S(=O)(=O)c4ccc(C)cc4)c13)C(=O)N(C)C2	.	-	.	.	.	.	.
O=C(Nc1cccc(-c2cnc3ccccc3n2)c1)c1ccccc1	-	-	-	-	-	-	.
Nc1c(Cl)ncnc1Nc1ccc(C(=O)O)cc1	-	-	.	-	.	.	.
COC(=O)[C@]12C[C@H](CC(=O)NCC3CCCCC3)C(=O)N(CCc3ccc(OC)c(OC)c3)C1=C[C@H](C(C)(C)C)O[C@@H]2C	.	-	.	.	.	.	.
CCN(CC)c1ccc(NC(=O)c2cc(OC)cc(OC)c2)c(C)c1	-	-	-	-	-	60	-
O=C(Nc1ccccc1Cc1ccccc1)c1ccncc1	-	-	-	-	-	-	.
COc1ccc(C(=O)COC(=O)c2ccc(N(C)C)cc2)cc1	-	-	-	-	-	-	.
COc1ccc(C(=O)N/C(=C\c2cn(C)c3ccccc23)C(=O)NCCN2CCOCC2)cc1OC	-	-	-	-	-	-	.
COc1ccc(OC)c(-n2c(-c3cc(-c4ccccc4)n[nH]3)n[nH]c2=S)c1	-	-	-	-	-	-	.
COc1ccc(N=Cc2c(O)c3ccccc3n2C(C)=O)cc1	-	-	-	-	-	-	.
COC(=O)CCC/C=C1/SCC(NC(=O)c2ccccc2)C1O (configuration not stated)	-	-	-	-	-	-	.
COc1cc(/C=N/NS(=O)(=O)c2ccc(C)cc2)ccc1OCc1cccc(C(=O)O)c1	-	-	-	-	-	62	-
CC(C)NC(=O)NC(=O)COc1ccc(Br)cc1Br	-	-	-	-	-	-	-
COc1ccc2c(c1)sc(N)[n+]2Cc1cc(C)cc2cccnc12	-	-	.	-	-	.	.
O=C(Nc1ccc(Cl)c(Cl)c1)c1ccccc1	-	-	-	-	-	-	-
COCCN=C1Sc2ccccc2[C@@H]2C[C@H]3[C@H](CON3C)CN12	.	-	.	.	.	.	.
Cc1[nH]ccc(=O)c1OCc1ccccc1	-	-	-	-	-	-	.
CC1(C)OC(=O)C2=C(CC(CCc3ccccc3)OC2c2ccc(Cl)c(Cl)c2)O1 (configuration not stated)	.	-	.	.	.	.	.
